Laboratory results taken from ChEMBL document CHEMBL4477202, “Synthesis and evaluation of duocarmycin SA analogs incorporating the methyl 1,2,8,8a-tetrahydrocyclopropa[c]imidazolo[4,5-e]indol-4-one-6-carboxylate (CImI) alkylation subunit” (Bioorg Med Chem, 2016).
Calls of active or inactive are those of the source. The rule behind the calls is not given here.

Experiments:
[1] = Solvolysis reactivity of the compound in phosphate buffer at pH 7 upto 187 hrs by UV spectrophotometry
[2] = Solvolysis reactivity of the compound in presence of Cd(acac)2 at 23 degC in MeoH solution by UV spectrophotometry
[3] = Solvolysis reactivity of the compound in phosphate buffer assessed as half life at pH 3 upto 187 hrs by UV spectrophotometry
Summary of the method: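 UV spectra taken hourly for the first 8 h, then every 12 h, over 0–187 h until absorbance stopped changing. Rate constant and t1/2 derived from initial (A_i) and final (A_f) absorbance.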

[4] = Solvolysis reactivity of the compound in presence of Ni(acac)2 at 23 degC in MeoH solution by UV spectrophotometry
[5] = Solvolysis reactivity of the compound in presence of Cu(acac)2 at 23 degC in MeoH solution by UV spectrophotometry
[6] = Solvolysis reactivity of the compound in presence of Zn(acac)2 at 23 degC in MeoH solution by UV spectrophotometry
[7] = Solvolysis reactivity of the compound in presence of Pb(acac)2 at 23 degC in MeoH solution by UV spectrophotometry
[8] = tested on: Betapolyomavirus macacae; assay: Induction of alkylation at Simian virus 40 150-bp DNA w794 after 24 hrs by PAGE and autoradiography method
Summary of the method: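 Labelled w794 DNA incubated with agent at 23 °C for 24 h. Unbound agent removed by EtOH precipitation, then thermolysis at 100 °C for 30 min to cleave strands at alkylation sites. Fragments resolved by 8% denaturing PAGE and read by autoradiography, alongside untreated control DNA and Sanger G, C, A, T sequencing lanes.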

[9] = tested on: L1210; assay: Cytotoxicity against mouse L1210 cells assessed as cell growth inhibition; type: functional, cell-based
[10] = Solvolysis reactivity of the compound in aqueous buffer assessed as solvolytic rate constant at pH 2 by UV spectrophotometry
[11] = Solvolysis reactivity of the compound in aqueous buffer assessed as half life at pH 2 by UV spectrophotometry
[12] = tested on: Betapolyomavirus macacae; assay: Induction of alkylation at Simian virus 40 150-bp DNA w794 at 10^-5 to 10^-7/M after 24 hrs by PAGE and autoradiography method
Summary of the method: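 w794 DNA incubated with agent at 23 °C for 24 h. Unbound agent was removed by EtOH precipitation, then the DNA was heated at 100 °C for 30 min to cleave strands at alkylated sites. Fragments were resolved by 8% denaturing PAGE against Sanger G, C, A and T sequencing lanes and untreated control DNA, and detected by autoradiography.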

In the case of `COC(=O)c1cc2c([nH]1)C(=O)C=C1N(C(=O)OC(C)(C)C)CC3CC123` (stereo unspecified), the Stability [1] is reported as “Stable”, the Stability [2] is reported as “Stable” and the T1/2 [3] is reported as 177 h. The Stability [4] was “Stable”, the Stability [5] was “Stable” and the Stability [6] was “Stable”. For the same compound, the Stability [7] was “Stable”.
With `COC(=O)c1cc2c([nH]1)C(=O)C=C1N(C(=O)c3cc4cc(OC)c(OC)c(OC)c4[nH]3)C[C@H]3C[C@]123` the Activity [8] was “Active”.
`COC(=O)c1nc2c([nH]1)C(=O)C=C1N(C(=O)OC(C)(C)C)C[C@@H]3C[C@@]123` showed an IC50 [9] of 1100 nM.
`COC(=O)c1cc2c([nH]1)C(=O)C=C1N(C(=O)c3cc4cc(NC(=O)c5cc6ccccc6[nH]5)ccc4[nH]3)C[C@@H]3C[C@@]123` gave an IC50 [9] of 0.15 nM.
Compound `COC(=O)c1nc2c([nH]1)C(=O)C=C1N(C(=O)c3cc4cc(NC(=O)c5cc6ccccc6[nH]5)ccc4[nH]3)C[C@H]3C[C@]123` has an IC50 [9] of 0.04 nM.
With `COC(=O)c1nc2c([nH]1)C(=O)C=C1N(C(=O)c3cc4cc(NC(=O)c5cc6ccccc6[nH]5)ccc4[nH]3)C[C@@H]3C[C@@]123` the IC50 [9] was 0.7 nM.
Work on `COC(=O)c1cc2c([nH]1)C(=O)C=C1N(C(=O)c3cc4cc(NC(=O)c5cc6ccccc6[nH]5)ccc4[nH]3)C[C@H]3C[C@]123` yielded an IC50 [9] of 0.004 nM.
In the case of `COC(=O)c1nc2c([nH]1)C(=O)C=C1N(C(=O)OC(C)(C)C)CC3CC123` (stereo unspecified), the Stability [2] is reported as “Stable”, the T1/2 [3] is reported as 34.7 h and the Stability [4] is reported as “Stable”. For the same compound, the Stability [5] was “Stable”, the Stability [6] was “Stable” and the Stability [7] was “Stable”.
`COC(=O)c1nc2c([nH]1)C(=O)C=C1N(C(=O)OC(C)(C)C)C[C@H]3C[C@]123` gave an IC50 [9] of 70 nM.
Compound `Cc1c[nH]c2c1[C@@]13C[C@@H]1CN(C(=O)OC(C)(C)C)C3=CC2=O` has a K [10] of 5.26 ×10⁻⁶ /s and a T1/2 [11] of 37 h.
In the case of `COC(=O)c1nc2c3c(cc(O)c2[nH]1)N(C(=O)c1cc2cc(OC)c(OC)c(OC)c2[nH]1)C[C@H]3CCl`, the Activity [12] is reported as “Active”.
Compound `COC(=O)c1nc2c([nH]1)C(=O)C=C1N(C(=O)c3cc4cc(OC)c(OC)c(OC)c4[nH]3)C[C@@H]3C[C@@]123` has an IC50 [9] of 2.2 nM.
For `COC(=O)c1nc2c([nH]1)C(=O)C=C1N(C(=O)c3cc4cc(OC)c(OC)c(OC)c4[nH]3)C[C@H]3C[C@]123`, the Activity [8] was “inactive” and the IC50 [9] was 0.05 nM.
